Test results as given in ChEMBL document CHEMBL4184168, “Anticancer activities of emetine prodrugs that are proteolytically activated by the prostate specific antigen (PSA) and evaluation of in vivo toxicity of emetine derivatives” (Bioorg Med Chem, 2017).
pIC50: −log10 of the molar value. The source made the active and inactive calls. The calls are words filed in the database; no cut-off is given here. *1 amine or outer side, *2 acyl side, *3 side chain or, on linkers, in order; H or OH if unused. Where a SMILES comes first, the peptide text is derived from it. [ ]: non-standard residue; d: D form. The star is where a group is joined. Emetine(N2') = CC[C@H]1CN2CCc3cc(OC)c(OC)cc3[C@@H]2C[C@@H]1C[C@@H]1c2cc(OC)c(OC)cc2CCN1*; PABC = O=C(OCc1ccc(N[*:1])cc1)[*:2]

Assays:
Mus musculus [1] = experiment: Toxicity in Balb/C mouse assessed death at >32 mg/kg, iv; format: organism-based; conditions: in vivo
[2] = Toxicity in iv dosed Balb/C mouse; format: organism-based; conditions: in vivo
How it was run: (§1)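 Male Balb/c mice, eight weeks old, about 25 g. Single IV bolus of 200 μL, doses ranging from 8 to 100 mg/kg, in 1% DMSO/saline or 10% cremophor/saline; vehicle-only controls. Each dose tested in triplicate. Mice watched for convulsions, death and behaviour after injection to set the maximum tolerated dose.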

Mus musculus [3] = experiment: Toxicity in Balb/C mouse assessed as convulsion at 33 mg/kg, iv measured at 1 min post dose; format: organism-based; conditions: in vivo; how it was run: as §1
Mus musculus [4] = experiment: Toxicity in Balb/C mouse assessed as death at 33 mg/kg, iv measured at 1 min post dose; format: organism-based; conditions: in vivo; how it was run: as §1
Mus musculus [5] = experiment: Toxicity in Balb/C mouse assessed as mortality at >100 mg/kg, iv; format: organism-based; conditions: in vivo; how it was run: as §1
Mus musculus [6] = experiment: Toxicity in Balb/C mouse assessed as change in behavior at >100 mg/kg, iv; format: organism-based; conditions: in vivo; how it was run: as §1
Mus musculus [7] = experiment: Toxicity in Balb/C mouse at >100 mg/kg, iv; format: organism-based; conditions: in vivo; how it was run: as §1
[8] = Stability in PBS buffer assessed as parent compound remaining at […] after 72 hrs by HPLC-MS analysis; format: physicochemical; conditions: read-out: Stability
[9] = Stability assessed as parent compound remaining at […] in presence of 10% FBS after 72 hrs by HPLC-MS analysis; format: physicochemical; conditions: cattle, read-out: Stability
LNCaP [10] = experiment: Antiproliferative activity against human LNCAP cells expressing PSA after 3 days by MTT assay; format: functional, cell-based; conditions: 72 h
How it was run: (§2)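 LNCaP seeded at 5 × 10^3 cells/well; PC3, CWR22Rv1 and MDA-MB-231 at 2.5 × 10^3. The first three were grown in RPMI and MDA-MB-231 in DMEM, each with 10% FBS. After 24 h attachment, cells got final 10, 50, 100, 1000 or 10,000 nM (0.1% DMSO) in eight replicates. Viable cells by MTT on day 0, 3 and 5, A570 corrected at 650 nm. Experiments run at least twice.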

PC-3 [11] = experiment: Antiproliferative activity against human PC3 cells after 3 days by MTT assay; format: functional, cell-based; conditions: PC-3, 72 h; how it was run: as §2
[12] = Stability in conditioned media assessed as parent compound remaining at […] after 72 hrs by HPLC-MS analysis; format: physicochemical; conditions: read-out: Stability
[13] = target: T1, Prostate-specific antigen (PSA) (Homo sapiens, UniProt P07288); experiment: Stability in PBS buffer assessed as human PSA mediated compound metabolism by measuring parent compound remaining at […] after 72 hrs by HPLC-MS analysis; format: ADME; conditions: read-out: Stability
T1 sequence (P07288 whole entry): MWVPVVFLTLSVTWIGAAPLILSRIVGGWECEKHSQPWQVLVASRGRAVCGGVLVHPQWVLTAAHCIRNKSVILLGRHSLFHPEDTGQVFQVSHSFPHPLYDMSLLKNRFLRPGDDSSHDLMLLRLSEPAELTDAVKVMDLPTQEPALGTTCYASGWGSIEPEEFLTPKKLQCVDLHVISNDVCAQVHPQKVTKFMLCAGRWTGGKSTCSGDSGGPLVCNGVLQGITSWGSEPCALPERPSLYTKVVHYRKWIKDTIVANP

Mus musculus [14] = experiment: Toxicity in Balb/C mouse at >50 mg/kg, iv; format: organism-based; conditions: in vivo; how it was run: as §1
Mus musculus [15] = experiment: Toxicity in Balb/C mouse assessed as convulsions at >25 mg/kg, iv; format: organism-based; conditions: in vivo; how it was run: as §1
LNCaP [16] = experiment: Potency index, ratio of emetine IC50 to compound IC50 for human LNCAP cells expressing PSA; format: functional
[17] = target: T2, Prostate-specific antigen (Homo sapiens, UniProt P07288); experiment: Prodrug activation assessed as human PSA-mediated 4-((S)-1-(L-Alanyl)pyrrolidine-2-carboxamido)benzyl (R)-1-(((2R,3R,11bS)-3-ethyl-9,10-dimethoxy-1,3,4,6,7,11b-hexahydro-2Hpyrido[2,1-a]isoquinolin-2-yl)methyl)-6,7-dimethoxy-3,4-dihydroisoquinoline-2(1H)-carboxylate formation measured over 24 hrs by LC-MS analysis
T2 sequence (P07288 whole entry): T1 sequence (P07288 whole entry)
How it was run: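 10 mM DMSO stock diluted to 200 μM final in PSA buffer (50 mM Tris·HCl, 100 mM NaCl, pH 7.4) with purified PSA at 20 μg/mL final and 2% DMSO. Shaken at 37 °C. Aliquots taken at time points, quenched with cold acetonitrile, held on ice, centrifuged, then analysed by reversed-phase C18 HPLC (215/285 nm) and mass spectrometry.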

MDA-MB-231 = experiment: Antiproliferative activity against human MDA-MB-231 cells at 50 to 10000 nM after 3 days by MTT assay; format: functional, cell-based; how it was run: as §2
PC-3 [18] = experiment: Antiproliferative activity against human PC3 cells at 50 to 10000 nM after 3 days by MTT assay; format: functional, cell-based; how it was run: as §2
Mus musculus [19] = experiment: Toxicity in Balb/C mouse assessed as convulsion at 16 mg/kg, iv up to 1 min; format: organism-based; conditions: in vivo; how it was run: as §1
CWR22R = experiment: Antiproliferative activity against human CWR22Rv1 cells expressing PSA after 3 days by MTT assay; format: functional, cell-based; conditions: 22Rv1, 72 h; how it was run: as §2
Mus musculus [20] = experiment: Toxicity in Balb/C mouse assessed as death at 16 mg/kg, iv up to 1 min; format: organism-based; conditions: in vivo; how it was run: as §1
Mus musculus [21] = experiment: Toxicity in Balb/C mouse at 32 mg/kg, iv; format: organism-based; conditions: in vivo

What does the source list for CC[C@H]1CN2CCc3cc(OC)c(OC)cc3[C@@H]2C[C@@H]1C[C@@H]1c2cc(OC)c(OC)cc2CCN1C(=O)OCc1ccc(NC(=O)[C@@H]2CCCN2C(=O)[C@H](C)N)cc1?
Activity (Mus musculus [1]): Toxic; MTD [2]: 32 mg/kg

Which Activity (Mus musculus [3]) does the source give for CC[C@H]1CN2CCc3cc(OC)c(OC)cc3[C@@H]2C[C@@H]1C[C@@H]1c2cc(OC)c(OC)cc2CCN1C(=O)OCc1ccc(NC(=O)[C@@H]2CCCN2C(=O)[C@H](C)NC(=O)[C@@H]2CCCN2C(=O)[C@H](C)NC(C)=O)cc1 (Ac-APAP[PABC]-{Emetine(N2')}) here?
Its Activity is “Toxic”.

What about the Activity (Mus musculus [4]) of the same molecule?
Its Activity is “Toxic”.

For CC[C@H]1CN2CCc3cc(OC)c(OC)cc3[C@@H]2C[C@@H]1C[C@@H]1c2cc(OC)c(OC)cc2CCN1C(=O)OCc1ccc([N+](=O)[O-])cc1, which Activity (Mus musculus [5]) is on record?
The Activity was “Non-Toxic”.

What about the Activity (Mus musculus [6]) of the same molecule?
Its Activity is “Non-Toxic”.

And the MTD [2]?
Its MTD is greater than 64 mg/kg.

What about the Activity (Mus musculus [7]) of the same molecule?
Its Activity is “Non-Toxic”.

What does the source list for CC[C@H]1CN2CCc3cc(OC)c(OC)cc3[C@@H]2C[C@@H]1C[C@@H]1c2cc(OC)c(OC)cc2CCN1C(=O)OCc1ccc(NC(=O)[C@H](CC(C)C)NC(=O)[C@@H](N)CO)cc1?
remaining at 72 h [8]: 100%; remaining at 72 h [9]: 100%; pIC50 (LNCaP [10]): 7.00; pIC50 (PC-3 [11]): 7.00; remaining at 72 h [12]: 100%; remaining at 72 h [13]: 100%; Activity (Mus musculus [14]): Toxic; MTD [2]: 50 mg/kg

With CC[C@H]1CN2CCc3cc(OC)c(OC)cc3[C@@H]2C[C@@H]1C[C@@H]1c2cc(OC)c(OC)cc2CCN1C(=O)OCc1ccc(NC(=O)[C@@H]2CCCN2C(=O)[C@H](C)NC(=O)[C@H](CCC(N)=O)NC(=O)[C@H](CC(C)C)NC(=O)[C@H](CCCCN)NC(=O)[C@H](CO)NC(=O)[C@H](CO)NC(=O)[C@H](Cc2cnc[nH]2)NC(C)=O)cc1 (Ac-HSSKLQAP[PABC]-{Emetine(N2')}) as the molecule, how does the Activity (Mus musculus [15]) read?
Its Activity is “Toxic”.

What about the “Ratio IC50” value (LNCaP [16]) of the same molecule?
Its value is 24.

What about the Drug metabolism [17] of the same molecule?
The Drug metabolism was “Metabolite_Notdetected”.

What about the Activity (MDA-MB-231) of the same molecule?
Its Activity is “Active”.

And the Activity (PC-3 [18])?
Its Activity is “Active”.

Which Activity (Mus musculus [5]) does the source give for CC[C@H]1CN2CCc3cc(OC)c(OC)cc3[C@@H]2C[C@@H]1C[C@@H]1c2cc(OC)c(OC)cc2CCN1C(=S)[S-].[Na+] here?
The Activity was “Non-Toxic”.

What about the Activity (Mus musculus [6]) of the same molecule?
Its Activity is “Non-Toxic”.

What about the MTD [2] of the same molecule?
The MTD was greater than 100 mg/kg.

What does the source list for CC[C@H]1CN2CCc3cc(OC)c(OC)cc3[C@@H]2C[C@@H]1C[C@H]1NCCc2cc(OC)c(OC)cc21 [EMETINE]?
Activity (MDA-MB-231): Active; Activity (Mus musculus [19]): Toxic; pIC50 (CWR22R): 7.51; Activity (PC-3 [18]): Active; MTD [2]: 8 mg/kg; Activity (Mus musculus [20]): Toxic

Which Activity (Mus musculus [21]) does the source give for CC[C@H]1CN2CCc3cc(OC)c(OC)cc3[C@@H]2C[C@@H]1C[C@@H]1c2cc(OC)c(OC)cc2CCN1C(=O)/C(C)=C(/C)C(=O)O here?
The Activity was “Toxic”.
